Results from ChEMBL document CHEMBL4368884, “Structure-activity relationship of the cinnamamide family of antibiotic potentiators for methicillin-resistant Staphylococcus aureus (MRSA)” (Medchemcomm, 2018).

How the values were obtained:
[1] = system: Staphylococcus aureus; test: Growth inhibition of Staphylococcus aureus MRSA252; format: organism-based; settings: in vitro
Method in brief: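 Compound alone was two-fold serially diluted in cation-adjusted Mueller-Hinton II broth containing 2.4% DMSO. Bacteria were inoculated at 5 × 10⁵ CFU mL⁻¹ and incubated at 36 °C for 16–20 h. The MIC was read in triplicate.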

[2] = system: Staphylococcus aureus; test: Potentiation of oxacillin-induced antibacterial activity against Staphylococcus aureus MRSA252 assessed as oxacillin MIC at 20 uM (reference value: 256 ug/ml); format: functional
[3] = system: Staphylococcus aureus; test: Potentiation of oxacillin-induced antibacterial activity against methicillin/oxacillin/tetracycline-resistant Staphylococcus aureus NRS100 assessed as oxacillin MIC at 20 uM; format: functional
Method in brief: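 Oxacillin MIC measured with the synthetic potentiator held at a fixed 20 μM. Two-fold serial dilution in cation-adjusted Mueller-Hinton II broth containing 2.4% DMSO. Inoculum 5 × 10⁵ CFU mL⁻¹, incubated at 36 °C for 16–20 h. Run in triplicate.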

[4] = system: Staphylococcus aureus; test: Potentiation of oxacillin-induced antibacterial activity against Staphylococcus aureus NRS386 assessed as oxacillin MIC at 20 uM; format: functional; settings: USA700 NRS386
[5] = system: Staphylococcus aureus; test: Potentiation of oxacillin-induced antibacterial activity against Staphylococcus aureus NRS70 assessed as oxacillin MIC at 20 uM; format: functional
[6] = system: Staphylococcus aureus; test: Potentiation of oxacillin-induced antibacterial activity against Staphylococcus aureus MRSA252 assessed as fold reduction in oxacillin MIC at 20 uM relative to oxacillin alone; format: functional

Row | Structure (SMILES) | MIC [2] [µg/mL] | growth inhibition (GI) [1] | MIC [3] [µg/mL] | MIC [4] [µg/mL] | MIC [5] [µg/mL] | fold change (FC) [6]
1 | Cc1ccc(S(=O)(=O)N(CCO)c2ccccc2CN(C)C(=O)/C=C/c2ccc(C(F)(F)F)cc2)cc1 | 2 | Non-Toxic | 4 | 4 | 16 | 128
2 | CCc1ccc(S(=O)(=O)N(CCO)c2ccccc2CN(C)C(=O)/C=C/c2ccc(C(F)(F)F)cc2)cc1 | 4 | Non-Toxic | 16 | 8 | 16 | 64
3 | Cc1ccc(S(=O)(=O)N(CCO)c2ccccc2CN(C(=O)/C=C/c2ccc(C(F)(F)F)cc2)C(C)C)cc1 | ≥ 256 | Non-Toxic |  |  |  | 
4 | Cc1ccc(S(=O)(=O)N(CCO)c2ccccc2CN(C)C(=O)/C=C/c2ccc(Br)s2)cc1 | ≥ 256 | Non-Toxic |  |  |  | 
5 | Cc1ccc(S(=O)(=O)N(CCO)c2ccccc2CN(C)C/C=C/c2ccccc2)cc1 | ≥ 256 | Non-Toxic |  |  |  | 
6 | CN(Cc1ccccc1NS(=O)(=O)c1ccc(F)cc1)C(=O)/C=C/c1ccc(C(F)(F)F)cc1 | ≥ 256 | Non-Toxic |  |  |  | 
7 | COc1ccc(/C=C/C(=O)N(C)Cc2ccccc2N(CCO)S(=O)(=O)c2ccc(C)cc2)cc1 | ≥ 256 | Non-Toxic |  |  |  | 
8 | COc1ccc(S(=O)(=O)N(CCO)c2ccccc2CN(C)C/C=C/c2ccccc2)cc1 | ≥ 256 | Non-Toxic |  |  |  | 
9 | C=CCN(Cc1ccccc1N(CCO)S(=O)(=O)c1ccc(OC)cc1)C(C)C | ≥ 256 | Non-Toxic |  |  |  | 
10 | Cc1ccc(S(=O)(=O)N(CCO)c2ccccc2CN(C)C(=O)/C=C/c2ccc(Cl)cc2Cl)cc1 | ≥ 256 | Non-Toxic |  |  |  | 
11 | Cc1ccc(S(=O)(=O)N(CCO)c2ccccc2CN(C)C(=O)c2ccc(Cl)cc2)cc1 | ≥ 256 | Non-Toxic |  |  |  | 
12 | CC(=O)Nc1ccc(/C=C/C(=O)N(C)Cc2ccccc2N(CCO)S(=O)(=O)c2ccc(C)cc2)cc1 | ≥ 256 | Non-Toxic |  |  |  | 
13 | C=CCN(C)Cc1ccccc1N(CCO)S(=O)(=O)c1ccc(Cl)cc1 | ≥ 256 | Non-Toxic |  |  |  | 
14 | Cc1ccc(S(=O)(=O)N(CCO)c2ccccc2CN(C(=O)/C=C/c2ccc(C(F)(F)F)cc2)C2CC2)cc1 | ≥ 256 | Non-Toxic |  |  |  | 
15 | Cc1ccc(S(=O)(=O)N(CCO)c2ccccc2CN(C)C(=O)CCc2ccc(Cl)cc2)cc1 | ≥ 256 | Non-Toxic |  |  |  | 
16 | Cc1ccc(S(=O)(=O)N(CCO)c2ccccc2CN(C)C(=O)/C=C/c2ccc(F)cc2)cc1 | ≥ 256 | Non-Toxic |  |  |  | 

Row | Structure (SMILES) | MIC [2] [µg/mL] | growth inhibition (GI) [1] | MIC [3] [µg/mL] | MIC [4] [µg/mL] | MIC [5] [µg/mL] | fold change (FC) [6]
17 | CN(C/C=C/c1ccc(Cl)cc1)Cc1ccccc1N(CCO)S(=O)(=O)Cc1ccccc1 | ≥ 256 | Non-Toxic |  |  |  | 
18 | Cc1ccc(S(=O)(=O)N(CCO)c2ccccc2CN(C)C(=O)c2ccc3cc(Br)ccc3c2)cc1 | ≥ 256 | Non-Toxic |  |  |  | 
19 | Cc1ccc(S(=O)(=O)N(CCO)c2ccccc2CN(C)C(=O)/C=C/c2ccc(Cl)cc2)cc1 | 2 | Non-Toxic | 2 | 4 | 8 | 128
20 | Cc1ccc(S(=O)(=O)N(CCO)c2ccccc2CN(C)C(=O)COc2ccc(Cl)cc2)cc1 | ≥ 256 | Non-Toxic |  |  |  | 
21 | CN(Cc1ccccc1N(CCO)S(=O)(=O)c1ccc(F)cc1)C(=O)/C=C/c1ccc(Cl)cc1 | 4 | Non-Toxic | 1 | 1 | 8 | 64
22 | CN(Cc1ccccc1N(CCO)S(=O)(=O)c1ccc(F)cc1)C(=O)/C=C/c1ccc(C(F)(F)F)cc1 | 2 | Non-Toxic | 2 | 8 | 16 | 128
23 | Cc1ccc(S(=O)(=O)N(CCO)c2ccccc2CN(C)C(=O)/C=C/c2ccc(-c3ccc(Cl)cc3)o2)cc1 | ≥ 256 | Non-Toxic |  |  |  | 
24 | CCN(Cc1ccccc1N(CCO)S(=O)(=O)c1ccc(C)cc1)C(=O)/C=C/c1ccc(C(F)(F)F)cc1 | ≥ 256 | Non-Toxic |  |  |  | 
25 | Cc1ccc(S(=O)(=O)N(CCO)c2ccccc2C(=O)N(C)C/C=C/c2ccc(Cl)cc2)cc1 | ≥ 256 | Non-Toxic |  |  |  | 
26 | Cc1ccc(S(=O)(=O)N(CCO)c2ccccc2CN(C)C(=O)/C=C/c2cccnc2)cc1 | ≥ 256 | Non-Toxic |  |  |  | 
27 | Cc1ccc(S(=O)(=O)N(CCO)c2cccc(CN(C)C(=O)/C=C/c3ccc(C(F)(F)F)cc3)c2)cc1 | ≥ 256 | Non-Toxic |  |  |  | 
28 | Cc1ccc(S(=O)(=O)N(CCO)c2ccccc2CN(C)C(=O)/C=C/c2ccc(C(F)(F)F)cc2)cc1F | 4 | Non-Toxic | 2 | 8 | 16 | 64
29 | CN(Cc1ccccc1N(CCO)S(=O)(=O)c1ccccc1)C(=O)/C=C/c1ccc(C(F)(F)F)cc1 | 4 | Non-Toxic | 2 | 2 | 16 | 64
30 | Cc1ccc(S(=O)(=O)N(CCO)c2ccccc2CNC(=O)/C=C/c2ccc(C(F)(F)F)cc2)cc1 | ≥ 256 | Non-Toxic |  |  |  | 
31 | C=CCN(C)Cc1ccccc1N(CCO)S(=O)(=O)c1ccc(C)cc1 | ≥ 256 | Non-Toxic |  |  |  | 

Second part, led by results:

Row | MIC [2] [µg/mL] | Structure (SMILES) | growth inhibition (GI) [1] | MIC [3] [µg/mL] | MIC [4] [µg/mL] | MIC [5] [µg/mL] | fold change (FC) [6]
32 | 128 | COc1ccc(S(=O)(=O)N(CCO)c2ccccc2CN(C)C/C=C/c2ccc(Cl)cc2)cc1 | Non-Toxic |  |  |  | 
33 | ≥ 256 | Cc1ccc(S(=O)(=O)N(CCO)c2ccccc2CN(C)C(=O)/C=C/c2ccco2)cc1 | Non-Toxic |  |  |  | 
34 | ≥ 256 | CN(Cc1ccccc1)Cc1ccccc1N(CCO)S(=O)(=O)c1ccc(C(F)(F)F)cc1 | Non-Toxic |  |  |  | 
35 | 32 | Cc1ccc(S(=O)(=O)N(CCO)c2ccccc2CN(C)C/C=C/c2ccc(Cl)cc2)cc1 | Non-Toxic |  |  |  | 
36 | 128 | Cc1ccc(S(=O)(=O)N(CCO)c2ccccc2CN(C/C=C/c2ccc(Cl)cc2)CC(C)C)cc1 | Non-Toxic |  |  |  | 
37 | 32 | CN(C/C=C/c1ccccc1)Cc1ccccc1N(CCO)S(=O)(=O)c1ccc(C(F)(F)F)cc1 | Non-Toxic |  |  |  | 
38 | ≥ 256 | CN(Cc1ccccc1N(CCO)S(=O)(=O)c1ccsc1)C(=O)/C=C/c1ccc(Cl)cc1 | Non-Toxic |  |  |  | 
39 | ≥ 256 | CC(=O)Nc1ccc(S(=O)(=O)N(CCO)c2ccccc2CN(C)C/C=C/c2ccc(Cl)cc2)cc1 | Non-Toxic |  |  |  | 
40 | 64 | CN(C/C=C/c1ccc(Cl)cc1)Cc1ccccc1N(CCO)S(=O)(=O)c1ccc(C(F)(F)F)cc1 | Non-Toxic |  |  |  | 
41 | ≥ 256 | CN(Cc1ccccc1N(CCO)S(=O)(=O)c1ccc([N+](=O)[O-])cc1)C(=O)/C=C/c1ccc(C(F)(F)F)cc1 | Non-Toxic |  |  |  | 
42 | 32 | CN(Cc1ccccc1N(CCO)S(=O)(=O)c1ccc(C#N)cc1)C(=O)/C=C/c1ccc(C(F)(F)F)cc1 | Non-Toxic |  |  |  | 
43 | 32 | Cc1ccc(S(=O)(=O)N(CCO)c2ccccc2CN(C)C/C=C/c2ccc(Cl)c(Cl)c2)cc1 | Non-Toxic |  |  |  | 
44 | 32 | CC(C)c1ccc(S(=O)(=O)N(CCO)c2ccccc2CN(C)C(=O)/C=C/c2ccc(C(F)(F)F)cc2)cc1 | Non-Toxic |  |  |  | 
45 | 128 | COc1ccc(S(=O)(=O)N(CCO)c2ccccc2CN(C/C=C/c2ccc(Cl)cc2)CC(C)C)cc1 | Non-Toxic |  |  |  | 
46 | 32 | CN(Cc1ccccc1N(CCO)S(=O)(=O)c1ccc(OC(F)(F)F)cc1)C(=O)/C=C/c1ccc(C(F)(F)F)cc1 | Non-Toxic |  |  |  | 
47 | 16 | CN(C/C=C/c1ccc(Cl)cc1)Cc1ccccc1N(CCO)S(=O)(=O)c1ccc(Cl)cc1 | Non-Toxic |  |  |  | 
48 | 64 | CN(Cc1ccccc1N(CCO)S(=O)(=O)c1ccc2c(c1)OCCO2)C(=O)/C=C/c1ccc(C(F)(F)F)cc1 | Non-Toxic |  |  |  | 
49 | 16 | Cc1ccc(S(=O)(=O)N(CCO)c2ccccc2CN(C)C(=O)/C=C/c2ccc(Cl)c(Cl)c2)cc1 | Non-Toxic |  |  |  | 
50 | 256 | CN(Cc1ccccc1N(CCO)S(=O)(=O)c1cccs1)C(=O)/C=C/c1ccc(Cl)cc1 | Non-Toxic |  |  |  | 
51 | 64 | Cc1ccc(/C=C/C(=O)N(C)Cc2ccccc2N(CCO)S(=O)(=O)c2ccc(C)cc2)cc1 | Non-Toxic |  |  |  | 
